The values that follow come from article PMC6683736 (The Journal of Cell Biology, 2019).

Experiment [1] deals with MDCK cells. Put plainly: Actomyosin organization by IF. It counts as cell-based, canine.
The next experiment relates to Scribble PDZ1 domain. Description: X-ray crystal structure of Scribble PDZ1/SGEF-PDZpeptide complex. It is filed as binding, human. The settings on record: 1.1 Å, PDB ID 6MYE.
A further experiment relates to Dlg1. Put plainly: Coimmunoprecipitation of SGEF constructs with GFP-Dlg1, HEK293FT lysates. It counts as binding, Mouse. The settings on record: GFP-trap nanobodies, WB. The method, boiled down: (§1)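 HEK293FT cells were co-transfected by calcium phosphate; medium was changed at 24 h and cells harvested at 48 h. Lysis was in Tris-HCl pH 7.4, MgCl2, 150 mM NaCl, 1% Triton X-100 and protease inhibitors. Equal protein was incubated with GFP-Trap beads for 1 h at 4°C, washed four times, then immunoblotted with anti-GFP and anti-myc (or anti-His).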

For a further experiment, the system named is Scribble. Put plainly: Coimmunoprecipitation of SGEF constructs with GFP-Scribble, HEK293FT lysates. It is filed as binding, Human. The settings on record: GFP-trap nanobodies, WB.
A further experiment has as its system Xenopus embryos. Put plainly: Junctional localization in gastrula-stage embryos. It is filed as in vivo, Xenopus laevis. The following applies: live confocal, mNeon-tagged. Summed up:
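Embryos were microinjected in the animal hemisphere with mRNAs, either at the two-cell stage (each cell twice) or at the four-cell stage (once). They were raised to gastrula stage (10.5–12) and live-imaged by confocal. mNeon-tagged protein was coexpressed with BFP-ZO-1 (tight junction marker) and PLEKHA7-mCherry (adherens junction marker), and the junctional-to-cytosolic intensity ratio was quantified.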

In experiment [2] the test system is MDCK cells. Description: Height of MDCK monolayer, confocal XZ. It is filed as cell-based, canine. The settings on record: average, n = 50 cells; Fig. 9 I. Summed up:
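Confocal XZ sections of confluent control, SGEF-knockdown and rescue MDCK monolayers were acquired on a Leica SP8. Cells were stained for E-cadherin, β-catenin and nuclei, or for F-actin and Hoechst, and monolayer height was measured.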

In another experiment the test system is SGEF. Put plainly: Coimmunoprecipitation of Dlg1 constructs with SGEF, HEK293FT lysates. It counts as binding, Human. The settings on record: WB. The method, boiled down: as §1
In experiment [3] the test system is Scribble/SGEF/Dlg1 ternary complex. Description: Coprecipitation of Scribble with GFP-Dlg1. It is filed as binding. The settings on record: HA-Scribble and GFP-Dlg1 coexpressed, IP anti-GFP, HEK293.
The subject of experiment [4] is MDCK cells. Put plainly: Zigzag index of tight junctions. It is filed as cell-based, canine. The following applies: compared with SGEF KD; Fig. 9 J.

For `Cc1ccc2c(c1)C(=O)C1(O)CCN(c3ccccc3)C1=N2` (centres unmarked) [blebbistatin, reference compound], the “relative strength of effect on actomyosin array and stress fibers” value with MDCK cells [1] (16 h, blebbistatin vs Y-27632) is “stronger effect than Y-27632”.

Take “ac-KPNGLLITDFPVEDCONH2 [SGEF-PDZpeptide]”: in the experiment with Scribble PDZ1 domain, the “accessible surface area covered by peptide” value is listed as around 500 Å^2; the “binding register in the PDZ pockets” value is “novel interactions through pockets near the α1 helix in Scribble PDZ1 (S+1 pocket), which accommodate the P+1 Pro in SGEF”; the “residues of peptide interacting with Scribble PDZ domain” value is on record as 11 residues.

B1: SGEF 228–871: SGEF deletion mutant, binds to Dlg1 but not to Scribble (protein)
chain: LENPSVVLSTNSPAALKVGKQQIIPKSLASEIKISKSNNQNVEPHKRLLKVRSMVEGLGGPLGHAGEESEVDNDVDSPGSLRRGLRSTSYRRAVVSGFDFDSPTSSKKKNRMSQPVLKVVMEDKEKFSSLGRIKKKMLKGQGTFDGEENAVLYQNYKEKALDIDSDEESEPKEQKSDEKIVIHHKPLRSTWSQLSAVKRKGLSQTVSQEERKRQEAIFEVISSEHSYLLSLEILIRMFKNSKELSDTMTKTERHHLFSNITDVCEASKKFFIELEARHQNNIFIDDISDIVEKHTASTFDPYVKYCTNEVYQQRTLQKLLATNPSFKEVLSRIESHEDCRNLPMISFLILPMQRVTRLPLLMDTICQKTPKDSPKYEVCKRALKEVSKLVRLCNEGARKMERTEMMYTINSQLEFKIKPFPLVSSSRWLVKRGELTAYVEDTVLFSRRTSKQQVYFFLFNDVLIITKKKSEESYNVNDYSLRDQLLVESCDNEELNSSPGKNSSTMLYSRQSSASHLFTLTVLSNHANEKVEMLLGAETQSERARWITALGHSSGKPPADRTSLTQVEIVRSFTAKQPDELSLQVADVVLIYQRVSDGWYEGERLRDGERGWFPMECAKEITCQATIDKNVERMGRLLGLETNV
modifications: left off: myc (inferred from the legends of Figures 1 and 2), end not stated, kept
Regarding B1, in the experiment with Dlg1, the “interaction with Dlg1” value is given as “able to bind efficiently to Dlg1”. The “interaction with Scribble” value in the experiment on Scribble is “unable to bind”. In addition, the “localization at apical junctional complex” value in the experiment on Xenopus embryos is given as “predominantly cytosolic, with only a small fraction still targeted to junctions”.

B2: SGEF 1–227: SGEF deletion mutant, binds to Scribble but not to Dlg1 (protein)
chain: MDGESEVDFSSNSITPLWRRRSIPQPHQVLGRSKPRPQSYQSPNGLLITDFPVEDGGTLLAAQIPAQVPTASDSRTVHRSPLLLGAQRRAVANGGTASPEYRAASPRLRRPKSPKLPKAVPGGSPKSPANGAVTLPAPPPPPVLRPPRTPNAPAPCTPEEDLTGLTASPVPSPTANGLAANNDSPGSGSQSGRKAKDPERGLFPGPQKSSSEQKLPLQRLPSQENEL
modifications: left off: myc (inferred from the legends of Figures 1 and 2), end not stated, kept
As to B2, the “interaction with Dlg1” value in the experiment on Dlg1 is “did not interact with Dlg1”. The “interaction with Scribble” value in the experiment on Scribble was “sufficient to interact with Scribble”. The molecule further registered a cell height in the experiment on MDCK cells [2] of 2.99 ± 0.065 µm. For the same molecule, in the experiment on Xenopus embryos, the “localization at apical junctional complex” value is “localized efficiently to the AJC”.

B3: Dlg1 C-terminal construct: C-terminal half of Dlg1 comprising the SH3 and GUK domains (protein)
chain: KRSLYVRALFDYDKTKDSGLPSQGLNFKFGDILHVINASDDEWWQARQVTPDGESDEVGVIPSKRRVEKKERARLKTVKFNSKTRDKGEIPDDMGSKGLKHVTSNASDSESSYRGQEEYVLSYEPVNQQEVNYTRPVIILGPMKDRINDDLISEFPDKFGSCVPHTTRPKRDYEVDGRDYHFVTSREQMEKDIQEHKFIEAGQYNNHLYGTSVQSVREVAEKGKHCILDVSGNAIKRLQIAQLYPISIFIKPKSMENIMEMNKRLTEEQARKTFERAMKLEQEFTEHFTAIVQGDTLEDIYNQVKQIIEEQSGSYIWVPAKEKL
modifications: left off: GFP (inferred from the legend of Figure 2), end not stated, kept
B3: in the experiment with SGEF, the “interaction with SGEF” value is reported as “able to bind efficiently to SGEF”.

B4: SGEF 1–414: N-terminal half of SGEF, ends just before DH-PH domain (protein)
chain: MDGESEVDFSSNSITPLWRRRSIPQPHQVLGRSKPRPQSYQSPNGLLITDFPVEDGGTLLAAQIPAQVPTASDSRTVHRSPLLLGAQRRAVANGGTASPEYRAASPRLRRPKSPKLPKAVPGGSPKSPANGAVTLPAPPPPPVLRPPRTPNAPAPCTPEEDLTGLTASPVPSPTANGLAANNDSPGSGSQSGRKAKDPERGLFPGPQKSSSEQKLPLQRLPSQENELLENPSVVLSTNSPAALKVGKQQIIPKSLASEIKISKSNNQNVEPHKRLLKVRSMVEGLGGPLGHAGEESEVDNDVDSPGSLRRGLRSTSYRRAVVSGFDFDSPTSSKKKNRMSQPVLKVVMEDKEKFSSLGRIKKKMLKGQGTFDGEENAVLYQNYKEKALDIDSDEESEPKEQKSDEKIVIHHKPL
modifications: left off: myc (inferred from the legends of Figures 2 and 3), end not stated, kept
In the case of B4, the “interaction with Dlg1” value with Dlg1 is “interacted efficiently with Dlg1”. For the same molecule, in experiment [3], the “formation of Scribble/SGEF/Dlg1 ternary complex” value was “minimum SGEF mutant that can mediate the formation of the Scribble/SGEF/Dlg1 complex”.

B5: SH3 domain by itself: Dlg1 SH3 domain, 536–636 (protein, UniProt Q12959 536-636, looked up, fragment)
chain: GQAVTIVAQYRPEEYSRFEAKIHDLREQMMNSSISSGSGSLRTSQKRSLYVRALFDYDKTKDSGLPSQGLNFKFGDILHVINASDDEWWQARQVTPDGESD
modifications: SH3 domain
For B5, the “interaction with SGEF” value in the experiment with SGEF is given as “no detectable binding”.

B6: SGEF 1–400: minimum region required to bind Scribble and Dlg1, no catalytic activity (protein)
chain: MDGESEVDFSSNSITPLWRRRSIPQPHQVLGRSKPRPQSYQSPNGLLITDFPVEDGGTLLAAQIPAQVPTASDSRTVHRSPLLLGAQRRAVANGGTASPEYRAASPRLRRPKSPKLPKAVPGGSPKSPANGAVTLPAPPPPPVLRPPRTPNAPAPCTPEEDLTGLTASPVPSPTANGLAANNDSPGSGSQSGRKAKDPERGLFPGPQKSSSEQKLPLQRLPSQENELLENPSVVLSTNSPAALKVGKQQIIPKSLASEIKISKSNNQNVEPHKRLLKVRSMVEGLGGPLGHAGEESEVDNDVDSPGSLRRGLRSTSYRRAVVSGFDFDSPTSSKKKNRMSQPVLKVVMEDKEKFSSLGRIKKKMLKGQGTFDGEENAVLYQNYKEKALDIDSDEESEPKE
modifications: left off: myc (inferred from the legend of Figure 2), end not stated, kept
On to B6, for which the “interaction with Dlg1” value in the experiment with Dlg1 was “able to bind to Dlg1”. The “zigzag index (in words)” value in the experiment with MDCK cells [4] is reported as “increased significantly”. Moreover, the “rescue of increased contractility” value in the experiment with MDCK cells [1] (myosin II staining, SGEF KD background) was “able to rescue the increase in contractility”. Moreover, in the experiment with MDCK cells [2], the cell height came to 2.57 ± 0.049 µm.

B7: GUK domain alone: Dlg1 GUK domain, 699–893 (protein, UniProt Q12959 699-893, looked up, fragment)
chain: YVLSYEPVNQQEVNYTRPVIILGPMKDRINDDLISEFPDKFGSCVPHTTRPKRDYEVDGRDYHFVTSREQMEKDIQEHKFIEAGQYNNHLYGTSVQSVREVAEKGKHCILDVSGNAIKRLQIAQLYPISIFIKPKSMENIMEMNKRLTEEQARKTFERAMKLEQEFTEHFTAIVQGDTLEDIYNQVKQIIEEQSG
modifications: GUK domain
Regarding B7, in the experiment on SGEF, the “interaction with SGEF” value was “able to interact with SGEF”.
